Data from article PMC3155308 (The EMBO Journal, 2011).
“Also recorded” adds a separate entry of the source. Where no end group is shown, it is not given here.

B1: MyTH4–FERM cassette (protein)
chain: TRWSSAIQNVTDTKAPIDTPTQQLIQDIKENCLNSDVVEQIYKRNPILRYTHHPLHSPLLPLPYGDINLNLLKDKGYTTLQDEAIKIFNSLQQLESMSDPIPIIQGILQTGHDLRPLRDELYCQLIKQTNKVPHPGSVGNLYSWQILTCLSCTFLPSRGILKYLKFHLKRIREQFPGSEMEKYALFTYESLKKTKCREFVPSRDEIEALIHRQEMTSTVYCHGGGSCKITINSHTTAGEVVEKLIRGLAMEDSRNMFALFEYNGHVDKAIESRTVVADVLAKFEKLAATSEVGDLPWKFYFKLYCFLDTDNVPKDSVEFAFMFEQAHEAVIHGHHPAPEENLQVLAALRLQYLQGDYTLHAAIPPLEEVYSLQRLKARISQSTKTFSFRTGSVVRQKVEEEQMLDMWIKEEVSSARASIIDKWRKFQGMNQEQAMAKYMALIKEWPGYGSTLFDVECKEGGFPQELWLGVSADAVSVYKRGEGRPLEVFQYEHILSFGAPLANTYKIVVDERELLFETSEVVDVAKLMKAYISMIVKKRYSTTRSASSQGSSR
modifications: left off: His6, N-terminal, cleaved

Legend:
[1] = test system: myosin-X MyTH4–FERM cassette; assay: Pull-down with GST-fused integrin β5 cytoplasmic tail; format: binding, human; settings: GST-fused integrin β5 (743–799), Myo-X 10 μM
In short: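 MyTH4–FERM cassette (10 μM) was pulled down on glutathione-Sepharose at 4°C by GST-fused human integrin β5 cytoplasmic tail (743–799), with DCC P3 peptide at 0, 10, 50 or 100 μM. Eluates were run on SDS–PAGE. Bound cassette was expressed relative to the no-DCC sample, from three independent measurements.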

[2] = test system: myosin-X MyTH4–FERM cassette / microtubules; assay: Competition microtubule co-sedimentation of MyTH4–FERM cassette; format: binding, human; settings: Myo-X 4 μM; integrin β5 peptide 0, 4, 20 and 40 μM; three independent measurements
[3] = Analytical ultracentrifugation; format: physicochemical; settings: AUC, mono-modal peak
In short: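 Sedimentation velocity at 20°C and 25 000 r.p.m. Purified protein was in 20 mM Tris (pH 8.5), 150 mM NaCl and 5 mM DTT, at 1 mg/ml (14 μM). Sedimentation data were fitted to obtain the species distribution.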

microtubules = settings: ref Weber et al, 2004; cited from earlier work
[4] = test system: myosin-X MyTH4–FERM cassette; assay: Gel filtration and AUC of cassette–DCC P3 complex; format: binding, human; settings: through the MyTH4–FERM cassette
DCC = settings: yeast two-hybrid; ref Zhu et al, 2007; cited from earlier work
[5] = test system: C-terminal acidic tail peptide of β2B-tubulin; assay: Pull-down of wild-type and mutated MyTH4–FERM cassettes with GST-tubulin tail; format: binding; settings: SDS–PAGE
In short: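 Human myosin-X MyTH4–FERM cassette (wild type or site-directed mutants) was expressed in E. coli BL21Star(DE3) at 20°C with 0.1 mM IPTG. It was Ni-NTA purified, then His-tag cleaved with HRV3C, then run over cation exchange and gel filtration. GST bait was human DCC 1390–1447 or β2B-tubulin 390–445. Cassette and bait were mixed with glutathione-Sepharose at 4°C, washed, and eluates resolved by SDS–PAGE.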

[6] = test system: myosin-X MyTH4–FERM cassette; assay: Pull-down with GST-fused C-terminal tail peptides of α- and β-tubulins; format: binding, human; settings: SDS–PAGE
In short: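 Purified MyTH4–FERM cassette was mixed with GST-fused α1A-tubulin (399–451) or β2B-tubulin (390–445) tail peptide in 20 mM Tris–HCl pH 8.0, 50 mM NaCl, 1 mM DTT at 4°C for 30 min. Glutathione-Sepharose was then added for 10 min at 4°C, with five washes. Elution used 20 mM glutathione in 50 mM Tris–HCl pH 8.0 with 150 mM NaCl, then SDS–PAGE.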

Row | Molecule | binding of integrin β5 cytoplasmic peptide [1] | interference with microtubule binding by integrin β5 [2] | association state in solution [3] | microtubule association (microtubules) | cargo-mediated dimerization of myosin-X [4] | DCC binding in two-hybrid assay (DCC) | binding to β2B-tubulin C-terminal tail peptide [5] | binding to α- and β-tubulin acidic tails [6]
1 | integrin β5 cytoplasmic peptide: integrin β5 cytoplasmic tail (residues 743–799) ({GST}-KLLVTIHDRREFAKFQSERSRARYEMASNPLYRKPISTHTVDFTFNKFNKSYNGTVD; not fully specified) | showed binding | interfere with microtubule binding | – | – | – | – | – | –
2 | B1 | – | – | monomer | sufficient to confer microtubule association | no cargo-mediated dimerization was observed | sufficient for DCC and neogenin binding; also recorded: full DCC-binding affinity | shows binding | binds both α- and β-tubulin acidic tails
